According to ChEMBL document CHEMBL3085648, “Enhancement of kinase selectivity in a potent class of arylamide FMS inhibitors” (Bioorg Med Chem Lett, 2013):
Active and inactive are the calls of the source. The rule behind the calls is not given here.

Legend:
[1] = molecular target: T1, Macrophage colony-stimulating factor 1 receptor (Mus musculus, UniProt P09581); assay: Inhibition of FMS in mouse BMDM cells; assay type: cell-based
T1 sequence (P09581 whole entry): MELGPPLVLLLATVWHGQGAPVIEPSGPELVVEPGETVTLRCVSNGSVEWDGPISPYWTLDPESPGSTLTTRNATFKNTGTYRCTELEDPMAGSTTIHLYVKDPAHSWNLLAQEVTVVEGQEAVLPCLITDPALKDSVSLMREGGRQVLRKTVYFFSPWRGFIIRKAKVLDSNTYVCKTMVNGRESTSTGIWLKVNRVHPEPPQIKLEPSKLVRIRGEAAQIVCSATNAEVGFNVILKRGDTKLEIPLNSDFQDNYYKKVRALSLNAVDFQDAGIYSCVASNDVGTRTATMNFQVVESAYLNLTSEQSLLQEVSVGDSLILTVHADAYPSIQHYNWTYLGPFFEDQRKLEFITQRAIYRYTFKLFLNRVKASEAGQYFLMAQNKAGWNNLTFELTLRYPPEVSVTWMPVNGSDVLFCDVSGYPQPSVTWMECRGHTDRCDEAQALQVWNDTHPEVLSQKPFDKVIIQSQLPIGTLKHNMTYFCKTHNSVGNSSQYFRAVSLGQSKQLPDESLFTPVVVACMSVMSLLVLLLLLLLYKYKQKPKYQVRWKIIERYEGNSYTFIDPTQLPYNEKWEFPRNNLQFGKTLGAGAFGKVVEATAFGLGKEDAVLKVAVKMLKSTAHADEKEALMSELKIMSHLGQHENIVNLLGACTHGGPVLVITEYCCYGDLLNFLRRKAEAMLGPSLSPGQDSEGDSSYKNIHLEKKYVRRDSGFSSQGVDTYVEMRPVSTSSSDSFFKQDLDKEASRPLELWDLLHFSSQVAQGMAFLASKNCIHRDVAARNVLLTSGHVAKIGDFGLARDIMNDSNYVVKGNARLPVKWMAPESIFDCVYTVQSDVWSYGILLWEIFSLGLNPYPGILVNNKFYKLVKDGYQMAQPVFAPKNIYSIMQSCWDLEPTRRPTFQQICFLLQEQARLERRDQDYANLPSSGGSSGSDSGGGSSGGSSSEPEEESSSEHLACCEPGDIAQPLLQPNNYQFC

[2] = Metabolic stability in rat liver microsomes assessed as compound remaining after 10 mins; assay type: ADME; details: read-out: Stability
How it was run: (§1)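 Compound was incubated with human, mouse or rat liver microsomal preparations. Stability is the percent of compound remaining after 10 min.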

[3] = Metabolic stability in human liver microsomes assessed as compound remaining after 10 mins; assay type: ADME; details: liver microsomes, read-out: Stability; how it was run: as §1
[4] = Metabolic stability in mouse liver microsomes assessed as compound remaining after 10 mins; assay type: ADME, Microsome; details: for remaining at 10 min: liver microsomes, read-out: Stability; how it was run: as §1
Mus musculus [5] = assay: Inhibition of CSF-1-induced c-fos gene expression in mouse spleen at 40 mg/kg, po after 6 hrs; assay type: functional
How it was run: (§2)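 In the mouse pharmacodynamic model, compound was given orally. Spleen c-fos mRNA induced by an iv injection of CSF-1 was measured 6 or 8 h after dosing.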

[6] = molecular target: Mast/stem cell growth factor receptor Kit (Homo sapiens, UniProt P10721); assay: Inhibition of KIT (unknown origin)
Sequence of Mast/stem cell growth factor receptor Kit (P10721 whole entry): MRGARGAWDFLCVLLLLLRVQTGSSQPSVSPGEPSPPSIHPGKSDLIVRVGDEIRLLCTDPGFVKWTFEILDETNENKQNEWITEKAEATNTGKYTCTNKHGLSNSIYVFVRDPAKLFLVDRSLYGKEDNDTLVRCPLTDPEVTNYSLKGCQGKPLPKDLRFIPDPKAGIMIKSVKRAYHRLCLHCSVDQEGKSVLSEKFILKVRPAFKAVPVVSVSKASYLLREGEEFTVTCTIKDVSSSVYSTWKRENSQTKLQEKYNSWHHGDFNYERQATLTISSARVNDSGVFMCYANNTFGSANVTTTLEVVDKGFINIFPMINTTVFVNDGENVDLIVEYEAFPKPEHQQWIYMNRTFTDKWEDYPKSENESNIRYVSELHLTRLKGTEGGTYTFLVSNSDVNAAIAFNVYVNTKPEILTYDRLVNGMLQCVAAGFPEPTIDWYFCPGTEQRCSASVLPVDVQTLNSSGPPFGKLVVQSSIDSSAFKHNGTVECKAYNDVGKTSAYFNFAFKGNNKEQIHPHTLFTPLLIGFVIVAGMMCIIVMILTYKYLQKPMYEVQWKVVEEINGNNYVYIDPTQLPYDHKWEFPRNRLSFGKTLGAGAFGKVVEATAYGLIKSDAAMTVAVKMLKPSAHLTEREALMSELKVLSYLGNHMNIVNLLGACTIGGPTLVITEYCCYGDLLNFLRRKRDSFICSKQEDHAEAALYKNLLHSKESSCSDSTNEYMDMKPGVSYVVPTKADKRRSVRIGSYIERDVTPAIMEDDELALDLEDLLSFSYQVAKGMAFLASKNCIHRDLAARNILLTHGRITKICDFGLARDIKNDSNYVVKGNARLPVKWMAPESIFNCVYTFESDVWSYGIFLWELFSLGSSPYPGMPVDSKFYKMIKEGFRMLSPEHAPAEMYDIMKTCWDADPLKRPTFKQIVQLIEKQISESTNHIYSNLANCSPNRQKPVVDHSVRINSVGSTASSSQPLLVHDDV

Mus musculus [7] = assay: Inhibition of CSF-1-induced c-fos gene expression in mouse spleen at 30 mg/kg, po after 6 hrs; assay type: functional; how it was run: as §2
Rattus norvegicus [8] = assay: Antiinflammatory activity in chronic phase of po dosed Lewis rat arthritis model assessed as inhibition of SCW-induced ankle swelling administered as bid for 14 days; assay type: functional, organism-based
How it was run: (§3)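 Female Lewis rats (80–100 g) received streptococcal cell wall material ip on day 0. On day 5, rats with a distinct acute-phase joint swelling response were randomized (n = 7/group). Vehicle, 10 or 40 mg/kg was given orally bid from day 10 (start of chronic phase) for 14 days. Ankle and paw swelling were followed.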

Rattus norvegicus [9] = assay: Antiinflammatory activity in chronic phase of Lewis rat arthritis model assessed as inhibition of SCW-induced ankle swelling at 10 to 40 mg/kg, po bid administered for 14 days; assay type: functional, organism-based; how it was run: as §3
Mo7e = assay: Selectivity ratio of IC50 for KIT in human Mo7e cells to IC50 for FMS in mouse BMDM cells; assay type: cell-based
How it was run: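 Cellular selectivity was calculated as Mo7e IC50 divided by BMDM IC50. Mo7e IC50 came from SCF-dependent proliferation of Mo7e leukemia cells. BMDM IC50 came from proliferation of murine bone marrow-derived macrophages.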

Row | SMILES | IC50 [1] | remaining at 10 min [2] | remaining at 10 min [3] | remaining at 10 min [4] | also measured
1 | CC1(C)CC=C(c2cc(S(N)(=O)=O)ccc2NC(=O)c2nc(C#N)c[nH]2)CC1 | > 0.15 µM |  |  |  | 
2 | CN1CCN(C(C)(C)c2ccc(NC(=O)c3ncc(C#N)[nH]3)c(C3=CCC(C)(C)CC3)c2)CC1 |  | 16% | 103% | 110% | inhibition in vivo at 40 mg/kg (Mus musculus [5]): 0%
3 | CC1(C)CC=C(c2cc(CCO)ccc2NC(=O)c2ncc(C#N)[nH]2)CC1 | 0.018 µM |  | 74% | 41% | 
4 | CCN1CCN(C(C)(C)c2ccc(NC(=O)c3nc(C#N)c[nH]3)c(C3=CCC(C)(C)CC3)c2)CC1 |  | 32% | 108% | 84% | IC50 [6]: 0.05 µM
5 | N#Cc1cnc(C(=O)Nc2ccc(Cc3nnn[nH]3)cc2C2=CCCCC2)[nH]1 | > 0.3 µM |  |  |  | 
6 | CC(O)c1ccc(NC(=O)c2ncc(C#N)[nH]2)c(C2=CCC(C)(C)CC2)c1 (centres undefined) | > 0.15 µM |  |  |  | 
7 | CN(C)C(=O)c1ccc(NC(=O)c2nc(C#N)c[nH]2)c(C2=CCC(C)(C)CC2)c1 | 0.13 µM |  |  |  | 
8 | CC1(C)CC=C(c2cc(S(C)(=O)=O)ccc2NC(=O)c2nc(C#N)c[nH]2)CC1 | 0.059 µM |  |  |  | 
9 | CC1(C)CC=C(c2cc(C(C)(C)NCCS(C)(=O)=O)ccc2NC(=O)c2nc(C#N)c[nH]2)CC1 |  | 28% | 93% | 62% | 
10 | CC1(C)CC=C(c2cc(-c3nnn[nH]3)ccc2NC(=O)c2ncc(C#N)[nH]2)CC1 | > 0.3 µM |  |  |  | 
11 | CC1(C)CC=C(c2cc(CCS(N)(=O)=O)ccc2NC(=O)c2nc(C#N)c[nH]2)CC1 | 0.086 µM | 5% | 109% |  | 
12 | N#Cc1cnc(C(=O)Nc2ccc(CN3CCOCC3)cc2C2=CCCCC2)[nH]1 | 0.02 µM |  | 71% | 5% | 
13 | CC1(C)CC=C(c2cc(C(C)(C)OCCN3CCOCC3)ccc2NC(=O)c2nc(C#N)c[nH]2)CC1 |  | 44% | 38% | 93% | IC50 [6]: 0.057 µM
14 | CC1(C)CC=C(c2cc(CCN3CCOCC3)ccc2NC(=O)c2ncc(C#N)[nH]2)CC1 |  |  | 66% | 49% | 
15 | CC1(C)CC=C(c2cc(CCS(=O)(=O)NN)ccc2NC(=O)c2nc(C#N)c[nH]2)CC1 | 0.021 µM |  |  |  | 
16 | N#Cc1cnc(C(=O)Nc2ccc(CCS(=O)(=O)NN)cc2C2=CCCCC2)[nH]1 | 0.023 µM |  |  |  | 
17 | N#Cc1c[nH]c(C(=O)Nc2ccc(CCS(=O)(=O)N3CCOCC3)cc2C2=CCCCC2)n1 |  | 4% | 118% | 93% | 
18 | CC1(C)CC=C(c2cc(C(C)(C)OCCN3CCCC3)ccc2NC(=O)c2nc(C#N)c[nH]2)CC1 |  |  |  |  | IC50 [6]: 0.025 µM
19 | CC1(C)CC=C(c2cc(CC(=O)NCCCO)ccc2NC(=O)c2ncc(C#N)[nH]2)CC1 | > 0.1 µM |  |  |  | 
20 | CC1(C)CC=C(c2cc(C(C)(C)NCCN3CCOCC3)ccc2NC(=O)c2nc(C#N)c[nH]2)CC1 | 0.0058 µM | 90% | 82% | 62% | inhibition in vivo at 30 mg/kg (Mus musculus [7]): 14%; IC50 [6]: 0.092 µM
21 | CC(C)(O)Cc1ccc(NC(=O)c2nc(C#N)c[nH]2)c(C2=CCCCC2)c1 | 0.032 µM | 47% | 66% | 61% | 
22 | CN(C)CCOC(C)(C)c1ccc(NC(=O)c2ncc(C#N)[nH]2)c(C2=CCC(C)(C)CC2)c1 |  | 39% | 104% |  | 

Row | SMILES | IC50 [1] | remaining at 10 min [2] | remaining at 10 min [3] | remaining at 10 min [4] | also measured
23 | COCCN1CCN(C(C)(C)c2ccc(NC(=O)c3nc(C#N)c[nH]3)c(C3=CCC(C)(C)CC3)c2)CC1 |  | 40% | 72% | 73% | IC50 [6]: 0.21 µM
24 | N#Cc1c[nH]c(C(=O)Nc2ccc(S(=O)(=O)N3CCOCC3)cc2C2=CCCCC2)n1 | 0.21 µM |  |  |  | 
25 | N#Cc1c[nH]c(C(=O)Nc2ccc(C(N)=O)cc2C2=CCCCC2)n1 | 0.034 µM |  |  |  | 
26 | COCCN(C)C(C)(C)c1ccc(NC(=O)c2nc(C#N)c[nH]2)c(C2=CCC(C)(C)CC2)c1 |  | 13% | 11% |  | 
27 | N#Cc1c[nH]c(C(=O)Nc2ccc(CCC(=O)O)cc2C2=CCCCC2)n1 |  | 19% | 83% |  | 
28 | N#Cc1cnc(C(=O)Nc2ccc(CCN3CCOCC3)cc2C2=CCCCC2)[nH]1 | 0.0018 µM |  | 46% | 2% | 
29 | CC1(C)CC=C(c2cc(CN3CCN(CCO)CC3)ccc2NC(=O)c2nc(C#N)c[nH]2)CC1 |  | 2% | 101% | 79% | 
30 | CN(CCS(C)(=O)=O)C(C)(C)c1ccc(NC(=O)c2nc(C#N)c[nH]2)c(C2=CCC(C)(C)CC2)c1 | 0.021 µM |  |  |  | 
31 | CC1(C)CC=C(c2cc(C(C)(C)O)ccc2NC(=O)c2nc(C#N)c[nH]2)CC1 | 0.025 µM | 96% | 110% |  | Stability ([4]; microsomes, 10 min): 124%
32 | N#Cc1cnc(C(=O)Nc2ccc(S(N)(=O)=O)cc2C2=CCCCC2)[nH]1 | > 0.15 µM |  |  |  | 
33 | N#Cc1c[nH]c(C(=O)Nc2ccc(CCS(N)(=O)=O)cc2C2=CCCCC2)n1 | 0.054 µM |  |  |  | 
34 | CC1(C)CC=C(c2cc(C(C)(C)N3CCN(CCO)CC3)ccc2NC(=O)c2ncc(C#N)[nH]2)CC1 |  |  |  |  | Activity (Rattus norvegicus [8]): Dose-dependent effect; Activity (Rattus norvegicus [9]): Active; inhibition in vivo at 40 mg/kg (Mus musculus [5]): 78%
35 | CN(C)CC(=O)N1CCC(c2ccc(NC(=O)c3nc(C#N)c[nH]3)c(C3=CCCCC3)c2)CC1 |  | 77% |  |  | Ratio IC50 (Mo7e): 15
36 | CC1(C)CC=C(c2cc(C(N)=O)ccc2NC(=O)c2nc(C#N)c[nH]2)CC1 | 0.032 µM |  |  |  | 
37 | CC1(C)CC=C(c2cc(C(C)(C)N3CCOCC3)ccc2NC(=O)c2nc(C#N)c[nH]2)CC1 | 0.017 µM |  |  |  | 
38 | CC1(C)CC=C(c2cc(C(C)(C)CO)ccc2NC(=O)c2nc(C#N)c[nH]2)CC1 | 0.033 µM |  |  |  | 
39 | CC1(C)CC=C(c2cc(C(C)(C)NCCO)ccc2NC(=O)c2nc(C#N)c[nH]2)CC1 | 0.0078 µM |  |  |  | Ratio IC50 (Mo7e): 32
40 | CC1(C)CC=C(c2cc(Cc3nnn[nH]3)ccc2NC(=O)c2ncc(C#N)[nH]2)CC1 | > 0.1 µM |  |  |  | 
41 | CC1(C)CC=C(c2cc(C(C)(C)N3CCS(=O)(=O)CC3)ccc2NC(=O)c2nc(C#N)c[nH]2)CC1 |  | 98% | 112% | 84% | inhibition in vivo at 30 mg/kg (Mus musculus [7]): 8%; IC50 [6]: 0.25 µM
42 | COCCNC(C)(C)c1ccc(NC(=O)c2nc(C#N)c[nH]2)c(C2=CCC(C)(C)CC2)c1 |  | 78% | 79% | 50% | IC50 [6]: 0.042 µM
43 | N#Cc1cnc(C(=O)Nc2ccc(CCO)cc2C2=CCCCC2)[nH]1 | 0.04 µM | 3% | 7% | 3% | 
44 | CC1(C)CC=C(c2cc(C(=O)O)ccc2NC(=O)c2nc(C#N)c[nH]2)CC1 | > 0.3 µM |  |  |  | 
